Experimental data reported in ChEMBL document CHEMBL2146382, “Cytotoxic and antineoplastic activity of timosaponin A-III for human colon cancer cells” (J Nat Prod, 2011).
The source made the active and inactive calls. No cut-off for these calls is given here.

How the values were obtained:
[1] = system: HCT-15; assay: Cell cycle arrest in human HCT15 cells assessed as accumulation at sub-G1 phase at 20 uM after 24 hrs using propidium-iodide staining by flow-cytometry (reference value: 6.5 %); assay type: functional
[2] = system: HCT-15; assay: Cell cycle arrest in human HCT15 cells assessed as accumulation at G0/G1 phase at 20 uM after 24 hrs using propidium-iodide staining by flow-cytometry (reference value: 37.0 %); assay type: functional
[3] = system: HCT-15; assay: Induction of apoptosis in human HCT15 cells assessed as DNA fragmentation at 5 to 20 uM after 24 hrs by agarose-gel electrophoresis; assay type: functional, cell-based
In short: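 HCT-15 cells seeded 1 × 10^6 per 100 mm dish, after 24 h given fresh medium with compound (0–20 μM) for 24 h; lysed in 50 mM Tris-HCl pH 7.5/20 mM EDTA/1% NP-40, RNase A then proteinase K digestion, ethanol/ammonium acetate precipitation; 4 μg DNA on 2% agarose, SYBR Gold stain.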

[4] = system: HCT-15; assay: Antineoplastic activity against human HCT15 cells xenografted in nude BALB/c mouse assessed as inhibition of rate of tumor size at 5 mg/kg, ip 3 times a week for 4 weeks relative to control; assay type: functional; conditions: HCT-15, ip, 672 h, route intraperitoneal
In short: (§1)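 HCT-15 cells (2 × 10^6 in 200 μL medium) implanted subcutaneously in flanks of BALB/c-nu (nu/nu) mice; dosing began at ca. 80 mm3 tumours; groups of five, randomized. 2 or 5 mg/kg given ip three times weekly in ethanol–cremophor–H2O (0.5:0.5:99), vehicle controls; caliper volume (3.14·L·W·H/6) three times weekly for 30 days; Ki-67 immunohistochemistry on tumour sections (1:250, 4 °C overnight, DAB, hematoxylin counterstain).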

[5] = system: HCT-15; assay: Antineoplastic activity against human HCT15 cells xenografted in nude BALB/c mouse assessed as inhibition of Ki-67 expression at 2 mg/kg, ip 3 times a week for 4 weeks by immunohistochemical analysis; assay type: functional, organism-based; design: dose 2 mg/kg; in short: as §1
[6] = system: HCT-15; assay: Cell cycle arrest at G0/G1 phase in human HCT15 cells assessed as decrease in CDK4 expression at 5 to 20 uM after 12 to 24 hrs by Western blot analysis; assay type: functional, cell-based
In short: (§2)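 HCT-15 cells in RPMI/10% FBS exposed to test compound at various concentrations; lysates quantified by BCA, 30–50 μg protein run on 10% SDS-PAGE, transferred to PVDF, blocked 1 h in 5% milk/PBST, primary antibodies overnight at 4 °C, HRP anti-mouse IgG 1:1500 for 3 h at room temperature, ECL detection.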

[7] = system: HCT-15; assay: Cell cycle arrest at G2/M phase in human HCT15 cells assessed as cyclin A down regulation at 5 to 20 uM after 12 to 24 hrs by Western blot analysis; assay type: functional, cell-based; in short: as §2
[8] = system: HCT-15; assay: Cell cycle arrest at G2/M phase in human HCT15 cells assessed as cyclin B1 down regulation at 5 to 20 uM after 12 to 24 hrs by Western blot analysis; assay type: functional, cell-based; in short: as §2
[9] = system: HCT-15; assay: Induction of apoptosis in human HCT15 cells assessed as suppression of procaspase-8 expression at 5 to 20 uM after 12 to 24 hrs by Western blot analysis; assay type: functional, cell-based
In short: (§3)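 HCT-15 cells (RPMI, 10% heat-inactivated FBS, antibiotics-antimycotics, 37 C, 5% CO2) exposed to compound. Cells lysed, protein measured by BCA, 30-50 μg per lane resolved on 10% SDS-PAGE and electroblotted to PVDF. Membranes blocked 1 h in 5% nonfat milk/PBST, probed with primary antibodies overnight at 4 C, then HRP anti-mouse IgG 1:1500 for 3 h at room temperature. Detection by ECL; β-actin antibody available.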

[10] = system: HCT-15; assay: Induction of apoptosis in human HCT15 cells assessed as increase in caspase-8 expression at 5 to 20 uM by Western blot analysis; assay type: functional, cell-based; in short: as §3
[11] = system: HCT-15; assay: Induction of apoptosis in human HCT15 cells assessed as increase in caspase-8 expression after 12 to 24 hrs by Western blot analysis; assay type: functional, cell-based; in short: as §2
[12] = system: HCT-15; assay: Induction of apoptosis in human HCT15 cells assessed as increase in caspase-9 expression at 5 to 20 uM by Western blot analysis; assay type: functional, cell-based; in short: as §3
[13] = system: HCT-15; assay: Cell cycle arrest in human HCT15 cells assessed as increase in cyclin E expression at 5 to 20 uM after 12 to 24 hrs by Western blot analysis; assay type: functional, cell-based; in short: as §2
[14] = system: HCT-15; assay: Induction of apoptosis in human HCT15 cells assessed as change in Bax expression at 5 to 20 uM after 24 hrs by Western blot analysis; assay type: functional, cell-based; in short: as §2
[15] = system: HCT-116; assay: Growth inhibition of human HCT116 cells; assay type: functional, cell-based
In short: (§4)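 SRB assay: cells at 5 × 10^4 cells/mL were exposed to a concentration series for 3 days, fixed with 10% TCA and stained with sulforhodamine B. Survival was expressed as % of solvent-treated control and IC50 taken by nonlinear regression of % survival versus concentration. Media held 10% heat-inactivated FBS plus antibiotics: RPMI (HCT-15, HCT 116, HT-29), RPMI with 25 mM HEPES (SW480, SW620), DMEM (MRC-5, Hs68). Cultures were kept at 37 C, 5% CO2.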

[16] = system: HT-29; assay: Growth inhibition of human HT-29 cells; assay type: functional, cell-based; in short: as §4
[17] = system: HCT-15; assay: Cytotoxicity against human HCT15 cells assessed as morphological changes with distinct rounded shapes and detachment after 12 to 24 hrs by phase-contrast microscopy; assay type: functional, cell-based
In short: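 HCT-15 cells treated with 0–20 μM for 12 and 24 h, vehicle-treated controls; morphology examined and photographed under phase-contrast microscope.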

[18] = system: HCT-15; assay: Cell cycle arrest in human HCT15 cells assessed as accumulation at S phase at 10 uM after 12 hrs using propidium-iodide staining by flow-cytometry (reference value: 34.7 %); assay type: functional
[19] = system: HCT-15; assay: Cell cycle arrest in human HCT15 cells assessed as accumulation at sub-G1 phase at 20 uM after 12 hrs using propidium-iodide staining by flow-cytometry (reference value: 5.2 %); assay type: functional
[20] = system: HCT-15; assay: Cell cycle arrest in human HCT15 cells assessed as accumulation at G0/G1 phase at 20 uM after 12 hrs using propidium-iodide staining by flow-cytometry (reference value: 44.4 %); assay type: functional
[21] = system: HCT-15; assay: Cell cycle arrest in human HCT15 cells assessed as accumulation at S phase at 20 uM after 12 hrs using propidium-iodide staining by flow-cytometry (reference value: 34.7 %); assay type: functional
[22] = system: HCT-15; assay: Cell cycle arrest in human HCT15 cells assessed as accumulation at G2/M phase at 5 uM after 24 hrs using propidium-iodide staining by flow-cytometry (reference value: 22.4 %); assay type: functional
[23] = system: HCT-15; assay: Cell cycle arrest in human HCT15 cells assessed as accumulation at sub-G1 phase at 10 uM after 24 hrs using propidium-iodide staining by flow-cytometry (reference value: 6.5 %); assay type: functional
[24] = system: HCT-15; assay: Cell cycle arrest in human HCT15 cells assessed as accumulation at G0/G1 phase at 10 uM after 24 hrs using propidium-iodide staining by flow-cytometry (reference value: 37.0 %); assay type: functional
[25] = system: HCT-15; assay: Cell cycle arrest in human HCT15 cells assessed as accumulation at G2/M phase at 10 uM after 24 hrs using propidium-iodide staining by flow-cytometry (reference value: 22.4 %); assay type: functional
[26] = system: HCT-15; assay: Growth inhibition of human HCT15 cells; assay type: functional, cell-based; in short: as §4

## C[C@H]1CC[C@@]2(OC1)O[C@H]1C[C@H]3[C@@H]4CC[C@@H]5C[C@@H](O[C@@H]6O[C@H](CO)[C@H](O)[C@H](O)[C@H]6O[C@@H]6O[C@H](CO)[C@@H](O)[C@H](O)[C@H]6O)CC[C@]5(C)[C@H]4CC[C@]3(C)[C@H]1[C@@H]2C [TIMOSAPONIN AIII]
[1]
  Activity: 39.7%
[2]
  Activity: 43.4%
[3]
  Activity: Active
[4]
  inhibition in vivo at 5 mg/kg: 37.3%
[5]
  Activity: Active
[6]
  Activity: Active
[7]
  Activity: Active
[8]
  Activity: Active
[9]
  Activity: Active
[10]
  Activity: Active
[11]
  Activity: Active
[12]
  Activity: Active
[13]
  Activity: Active
[14]
  Activity: inactive
[15]
  IC50: 5.5 µM
[16]
  IC50: 10.3 µM
[17]
  Activity: Dose-dependent effect
[18]
  Activity: 18.4%
[19]
  Activity: 41.8%
[20]
  Activity: 12.2%
[21]
  Activity: 4.2%
[22]
  Activity: 19.4%
[23]
  Activity: 6.4%
[24]
  Activity: 47.9%
[25]
  Activity: 30.4%
[26]
  IC50: 6.1 µM
